In ChEMBL document CHEMBL1154715, “Identification of benzofuro[2,3-b]quinoline derivatives as a new class of antituberculosis agents” (Eur J Med Chem, 2010):
Converted amounts (≈) assume the structure as drawn.

Experiments:
SF-268 [1] = experiment: Cytotoxicity against human SF268 cells at 4 ug/ml after 48 hrs by SRB assay; format: functional
Method in brief: (§1)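 MCF7, NCI-H460 and SF-268 cells were kept in RPMI-1640 with 5% fetal bovine serum, then seeded and preincubated in microtiter plates. Compound was added at two fixed concentrations and incubated for 48 h. The endpoint was sulforhodamine B protein staining, reported as percent growth of treated cells relative to untreated controls.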

MCF7 [2] = experiment: Cytotoxicity against human MCF7 cells at 20 ug/ml after 48 hrs by SRB assay; format: functional; method in brief: as §1
NCI-H460 [3] = experiment: Cytotoxicity against human NCI-H460 cells at 20 ug/ml after 48 hrs by SRB assay; format: functional; method in brief: as §1
[4] = Selectivity index, ratio of IC50 for african green monkey Vero cells to MIC for Mycobacterial tuberculosis H37Rv ATCC 27294; format: functional
Method in brief: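 SI calculated as IC50/MIC, where MIC (H37Rv, Alamar Blue microdilution in BACTEC 12B medium) is the lowest concentration cutting fluorescence 90% versus controls.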

Vero = experiment: Cytotoxicity against african green monkey Vero cells after 72 hrs by MTT assay; format: cell-based, Chlorocebus sabaeus
MCF7 [5] = experiment: Cytotoxicity against human MCF7 cells at 4 ug/ml after 48 hrs by SRB assay; format: functional; method in brief: as §1
[6] = tested on: Mycobacterium tuberculosis; experiment: Antitubercular activity against Mycobacterium tuberculosis H37Rv ATCC 27294 by microplate Alamar blue assay; format: functional
Method in brief: (§2)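 M. tuberculosis H37Rv (ATCC 27294) in BACTEC 12B medium; broth microdilution, Microplate Alamar Blue readout. MIC taken as lowest concentration giving 90% reduction in fluorescence versus controls.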

NCI-H460 [7] = experiment: Cytotoxicity against human NCI-H460 cells at 4 ug/ml after 48 hrs by SRB assay; format: functional; method in brief: as §1
SF-268 [8] = experiment: Cytotoxicity against human SF268 cells at 20 ug/ml after 48 hrs by SRB assay; format: functional; method in brief: as §1
[9] = tested on: Mycobacterium tuberculosis; experiment: Antitubercular activity against Mycobacterium tuberculosis H37Rv ATCC 27294 at <0.2 ug/ml by microplate Alamar blue assay; format: functional; method in brief: as §2

Structure (SMILES) | Activity (SF-268 [1]) [%] | Activity (MCF7 [2]) [%] | Activity (NCI-H460 [3]) [%] | Selectivity Index [4] | IC50 (Vero) [µg/mL] | Activity (MCF7 [5]) [%] | MIC [6] [µg/mL] | Activity (NCI-H460 [7]) [%] | Activity (SF-268 [8]) [%] | inhibition (INH) [9] [%]
c1ccc(Nc2c3ccccc3nc3oc4ccccc4c23)cc1 | 118 | 44 | 53 | 1.15 | 6.14 (≈ 19.8 µM) | 118 | 5.35 (≈ 17.2 µM) | 104 | 76 | –
CC(=O)c1ccc(Nc2c3ccccc3nc3oc4ccccc4c23)cc1 | 109 | 49 | 20 | – | – | 106 | 14.6 (≈ 41.3 µM) | 64 | 63 | –
COc1ccc(Nc2c3ccccc3nc3oc4ccccc4c23)cc1 | 111 | 35 | 17 | 1.38 | 3.63 (≈ 10.7 µM) | 109 | 2.63 (≈ 7.73 µM) | 83 | 87 | –
COc1c2ccccc2nc2oc3ccccc3c12 | 98 | 92 | 68 | >58.85 | 11.77 (≈ 47.2 µM) | 102 | < 0.2 | 90 | 98 | 99
c1ccc(Oc2c3ccccc3nc3oc4ccccc4c23)cc1 | 108 | 64 | 91 | – | – | 94 | > 100 | 99 | 108 | –
CCOc1c2ccccc2nc2oc3ccccc3c12 | 86 | 77 | 84 | 7.18 | 10.34 (≈ 39.3 µM) | 99 | 1.44 (≈ 5.47 µM) | 92 | 90 | –
Nc1c2ccccc2nc2oc3ccccc3c12 | 84 | 113 | 107 | – | – | 114 | > 100 | 110 | 72 | –
CN(C)c1c2ccccc2nc2oc3ccccc3c12 | 102 | 48 | 76 | >150 | > 30 | 87 | < 0.2 | 108 | 91 | –
CNc1c2ccccc2nc2oc3ccccc3c12 | 98 | 99 | 99 | >27.75 | 5.55 (≈ 22.4 µM) | 100 | < 0.2 | 102 | 86 | –
COc1cccc(Nc2c3ccccc3nc3oc4ccccc4c23)c1 | 97 | 84 | 46 | – | – | 107 | 17.8 (≈ 52.4 µM) | 99 | 60 | –
CO[C@H]1/C=C/O[C@@]2(C)Oc3c(C)c(O)c4c(O)c(c(/C=N/N5CCN(C)CC5)c(O)c4c3C2=O)NC(=O)/C(C)=C\C=C\[C@H](C)[C@H](O)[C@@H](C)[C@@H](O)[C@@H](C)[C@H](OC(C)=O)[C@@H]1C [RIFAMPIN] | – | – | – | 400 | 100 (≈ 122 µM) | – | 0.125 (≈ 0.152 µM) | – | – | –
CC(=O)c1ccc(Oc2c3ccccc3nc3oc4ccccc4c23)cc1 | 104 | 88 | 62 | – | – | 100 | > 100 | 104 | 100 | –
